Measurements reported in ChEMBL document CHEMBL2331168, “Anticonvulsant evaluation of aminoalkanol derivatives of 2- and 4-methylxanthone” (Bioorg Med Chem, 2013).
Active and inactive are the calls of the source.

Legend:
Mus musculus [1] = assay: Neurotoxicity in albino mouse assessed as minimal motor impairment at 300 mg/kg, ip after 4 hrs by rotorod test; format: toxicity, organism-based; design: dose 300 mg/kg, route intraperitoneal; details: in vivo
Summary of the method: (§1)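 Male albino mice (Carworth Farms No. 1) were dosed ip with suspensions in 0.5% methylcellulose and put on a 1 in. knurled rod rotating at 6 rpm at set times after dosing. Neurotoxicity meant failure to stay on the rod for at least 1 min in each of three trials. Scored as impaired/tested.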

Mus musculus [2] = assay: Neurotoxicity in albino mouse assessed as minimal motor impairment at 100 mg/kg, ip after 4 hrs by rotorod test; format: toxicity, organism-based; design: dose 100 mg/kg, route intraperitoneal; details: in vivo; summary of the method: as §1
Mus musculus [3] = assay: Neurotoxicity in albino mouse assessed as minimal motor impairment at 100 mg/kg, ip after 1 hr by rotorod test; format: toxicity, organism-based; design: dose 100 mg/kg, route intraperitoneal; details: in vivo; summary of the method: as §1
Mus musculus [4] = assay: Neurotoxicity in albino mouse assessed as minimal motor impairment at 100 mg/kg, ip after 0.25 hrs by rotorod test; format: toxicity, organism-based; design: dose 100 mg/kg, route intraperitoneal; details: in vivo; summary of the method: as §1
Mus musculus [5] = assay: Anticonvulsant activity in albino mouse assessed as protection against subcutaneous pentetrazole-induced seizures at 100 mg/kg, ip after 4 hrs; format: functional, organism-based; design: dose 100 mg/kg
Summary of the method: (§2)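 Male albino mice (Carworth Farms No. 1) received compound ip in 0.5% methylcellulose, then pentetrazole 85 mg/kg sc in 0.9% NaCl at 0.5 or 4 h. Mice were watched for at least 30 min. Protection meant no threshold seizure, defined as a single clonic spasm lasting at least 5 s. Scored as protected/tested.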

Mus musculus [6] = assay: Anticonvulsant activity in albino mouse assessed as protection against subcutaneous pentetrazole-induced seizures at 300 mg/kg, ip after 0.5 hrs; format: functional, organism-based; design: dose 300 mg/kg; summary of the method: as §2
Mus musculus [7] = assay: Anticonvulsant activity in albino mouse assessed as protection against subcutaneous pentetrazole-induced seizures at 100 mg/kg, ip after 0.5 hrs; format: functional, organism-based; design: dose 100 mg/kg; summary of the method: as §2
Mus musculus [8] = assay: Anticonvulsant activity in albino mouse assessed as protection against subcutaneous pentetrazole-induced seizures at 30 mg/kg, ip after 0.5 hrs; format: functional, organism-based; design: dose 30 mg/kg; summary of the method: as §2
Mus musculus [9] = assay: Anticonvulsant activity in albino mouse assessed as protection against maximal electroshock-induced seizures at 300 mg/kg, ip after 4 hrs; format: functional, organism-based; design: dose 300 mg/kg
Summary of the method: (§3)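 Male albino mice (Carworth Farms No. 1) were given the compound ip as a suspension in 0.5% methylcellulose at 3–300 mg/kg. MES testing was at 0.5 and 4 h, sometimes also at 0.25 and 1 h. Current was 60 Hz, 50 mA, 0.2 s via corneal electrodes, with saline eye drops. Protection meant no hindlimb tonic extension, scored as protected/tested.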

Mus musculus [10] = assay: Anticonvulsant activity in albino mouse assessed as protection against maximal electroshock-induced seizures at 100 mg/kg, ip after 4 hrs; format: functional, organism-based; design: dose 100 mg/kg; summary of the method: as §3
Mus musculus [11] = assay: Anticonvulsant activity in albino mouse assessed as protection against maximal electroshock-induced seizures at 30 mg/kg, ip after 4 hrs; format: functional, organism-based; design: dose 30 mg/kg; summary of the method: as §3
Mus musculus [12] = assay: Anticonvulsant activity in albino mouse assessed as protection against maximal electroshock-induced seizures at 100 mg/kg, ip after 1 hr; format: functional, organism-based; design: dose 100 mg/kg; summary of the method: as §3
Mus musculus [13] = assay: Anticonvulsant activity in albino mouse assessed as protection against maximal electroshock-induced seizures at 300 mg/kg, ip after 0.5 hrs; format: functional, organism-based; design: dose 300 mg/kg; summary of the method: as §3
Mus musculus [14] = assay: Anticonvulsant activity in albino mouse assessed as protection against maximal electroshock-induced seizures at 100 mg/kg, ip after 0.5 hrs; format: functional, organism-based; design: dose 100 mg/kg; summary of the method: as §3
Mus musculus [15] = assay: Anticonvulsant activity in albino mouse assessed as protection against maximal electroshock-induced seizures at 30 mg/kg, ip after 0.5 hrs; format: functional, organism-based; design: dose 30 mg/kg; summary of the method: as §3
Mus musculus [16] = assay: Anticonvulsant activity in albino mouse assessed as protection against maximal electroshock-induced seizures at 100 mg/kg, ip after 0.25 hrs; format: functional, organism-based; design: dose 100 mg/kg; summary of the method: as §3
[17] = Neurotoxicity in ip dosed albino mouse assessed as minimal motor impairment after 0.25 hrs by rotorod test; format: toxicity, organism-based; details: in vivo
Summary of the method: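 TD50, with 95% confidence intervals, was the ip dose causing neurotoxicity in 50% of male albino mice. Deficit was judged on the rotorod: a 1 in. knurled rod at 6 rpm, where failure to hold on for 1 min in each of three trials counted as deficit. Read at the stated time after dosing.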

Mus musculus [18] = assay: Anticonvulsant activity in ip dosed albino mouse assessed as protection against subcutaneous pentetrazole-induced seizures after 1 hr; format: functional
Mus musculus [19] = species on record: Mus musculus; assay: Protective index, ratio TD50 for albino mouse to ED50 for albino mouse by maximal electroshock-induced seizure test after 1 hr; format: functional
Summary of the method: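 Protective index was calculated as mouse ip TD50 (rotorod) divided by mouse ip MES ED50, both obtained by quantitative dose-response testing at the stated post-dose time.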

Mus musculus [20] = assay: Anticonvulsant activity in ip dosed albino mouse assessed as protection against maximal electroshock-induced seizures after 1 hr; format: functional
Summary of the method: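 ED50, with 95% confidence intervals, was the ip dose protecting 50% of mice in the MES test. It was measured at the stated post-dose time in male albino mice given suspensions in 0.5% methylcellulose. MES used 60 Hz, 50 mA, 0.2 s corneal stimulation, and the endpoint was abolition of hindlimb tonic extension.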

Mus musculus [21] = assay: Neurotoxicity in albino mouse assessed as minimal motor impairment at 30 mg/kg, ip after 4 hrs by rotorod test; format: toxicity, organism-based; design: dose 30 mg/kg, route intraperitoneal; details: in vivo; summary of the method: as §1
Mus musculus [22] = assay: Neurotoxicity in albino mouse assessed as minimal motor impairment at 10 mg/kg, ip after 0.5 hrs by rotorod test; format: toxicity, organism-based; design: dose 10 mg/kg, route intraperitoneal; details: in vivo; summary of the method: as §1
Mus musculus [23] = assay: Neurotoxicity in albino mouse assessed as minimal motor impairment at 3 mg/kg, ip after 0.5 hrs by rotorod test; format: toxicity, organism-based; design: dose 3 mg/kg, route intraperitoneal; details: in vivo; summary of the method: as §1
Mus musculus [24] = assay: Anticonvulsant activity in albino mouse assessed as protection against subcutaneous pentetrazole-induced seizures at 300 mg/kg, ip after 4 hrs; format: functional, organism-based; design: dose 300 mg/kg; summary of the method: as §2
Mus musculus [25] = assay: Anticonvulsant activity in albino mouse assessed as protection against subcutaneous pentetrazole-induced seizures at 30 mg/kg, ip after 4 hrs; format: functional, organism-based; design: dose 30 mg/kg; summary of the method: as §2
Mus musculus [26] = assay: Anticonvulsant activity in albino mouse assessed as protection against maximal electroshock-induced seizures at 3 mg/kg, ip after 0.5 hrs; format: functional, organism-based; design: dose 3 mg/kg; summary of the method: as §3
Mus musculus [27] = assay: Neurotoxicity in albino mouse assessed as minimal motor impairment at 30 mg/kg, ip after 0.5 hrs by rotorod test; format: toxicity, organism-based; design: dose 30 mg/kg, route intraperitoneal; details: in vivo; summary of the method: as §1
Rattus norvegicus [28] = assay: Neurotoxicity in Sprague-Dawley rat assessed as minimal motor impairment at 30 mg/kg, po after 1 hr by rotorod test; details: in vivo
Rattus norvegicus [29] = assay: Neurotoxicity in Sprague-Dawley rat assessed as minimal motor impairment at 30 mg/kg, po after 4 hrs by rotorod test; details: in vivo
Rattus norvegicus [30] = assay: Neurotoxicity in Sprague-Dawley rat assessed as minimal motor impairment at 30 mg/kg, po after 2 hrs by rotorod test; details: in vivo
Rattus norvegicus [31] = assay: Neurotoxicity in Sprague-Dawley rat assessed as minimal motor impairment at 30 mg/kg, po after 0.5 hrs by rotorod test; details: in vivo
Rattus norvegicus [32] = assay: Neurotoxicity in Sprague-Dawley rat assessed as minimal motor impairment at 30 mg/kg, po after 0.25 hrs by rotorod test; details: in vivo

Structure (SMILES)	Activity (Mus musculus [1])	Activity (Mus musculus [2])	Activity (Mus musculus [5])	Activity (Mus musculus [6])	Activity (Mus musculus [7])	Activity (Mus musculus [8])	Activity (Mus musculus [9])	Activity (Mus musculus [10])	Activity (Mus musculus [11])	Activity (Mus musculus [13])	Activity (Mus musculus [14])	Activity (Mus musculus [15])	also measured
COc1ccc2c(=O)c3cccc(CN(C)C(C)CO)c3oc2c1 (racemic)	Non-toxic	Non-toxic	inactive	inactive	inactive	inactive	Active	inactive	inactive	Active	inactive	inactive	Activity (Mus musculus [3]): Non-toxic; Activity (Mus musculus [4]): Non-toxic; Activity (Mus musculus [12]): inactive; Activity (Mus musculus [16]): inactive
CC[C@@H](CO)NCc1ccc2oc3cc(OC)ccc3c(=O)c2c1	Toxic	Non-toxic	inactive	inactive	inactive	inactive	Active	Active	inactive	Active	Active	Active	TD50 at 0.25 h [17]: > 400 mg/kg; ED50 (Mus musculus [18]): > 200 mg/kg; Ratio TD50/ED50 (Mus musculus [19]): >8.41; ED50 (Mus musculus [20]): 47.6 mg/kg; Activity (Mus musculus [21]): Non-toxic; Activity (Mus musculus [22]): Non-toxic; Activity (Mus musculus [23]): Non-toxic; Activity (Mus musculus [24]): inactive; Activity (Mus musculus [25]): inactive; Activity (Mus musculus [26]): inactive; Activity (Mus musculus [27]): Non-toxic; Activity (Rattus norvegicus [28]): Non-toxic; Activity (Rattus norvegicus [29]): Non-toxic; Activity (Rattus norvegicus [30]): Non-toxic; Activity (Rattus norvegicus [31]): Non-toxic; Activity (Rattus norvegicus [32]): Non-toxic
